Results published in ChEMBL document CHEMBL3351359, “Design and synthesis of novel 2,4-diaryl-5H-indeno[1,2-b]pyridine derivatives, and their evaluation of topoisomerase inhibitory activity and cytotoxicity” (Bioorg Med Chem, 2015).

Key:
[1] = target: DNA topoisomerase 2-alpha (Homo sapiens) (UniProt P11388); test: Inhibition of human recombinant topoisomerase-2 alpha assessed as conversion of super-coiled plasmid DNA pBR322 to relaxed DNA at 100 uM after 30 mins by ethidium bromide staining-based agarose gel electrophoresis relative to etoposide
[2] = target: T1, DNA topoisomerase 1 (Homo sapiens) (UniProt P11387); test: Inhibition of human recombinant topoisomerase-1 assessed as conversion of super-coiled plasmid DNA pBR322 to relaxed DNA at 20 uM after 30 mins by ethidium bromide staining-based agarose gel electrophoresis (reference value: 25.9%)
T1 sequence (whole entry): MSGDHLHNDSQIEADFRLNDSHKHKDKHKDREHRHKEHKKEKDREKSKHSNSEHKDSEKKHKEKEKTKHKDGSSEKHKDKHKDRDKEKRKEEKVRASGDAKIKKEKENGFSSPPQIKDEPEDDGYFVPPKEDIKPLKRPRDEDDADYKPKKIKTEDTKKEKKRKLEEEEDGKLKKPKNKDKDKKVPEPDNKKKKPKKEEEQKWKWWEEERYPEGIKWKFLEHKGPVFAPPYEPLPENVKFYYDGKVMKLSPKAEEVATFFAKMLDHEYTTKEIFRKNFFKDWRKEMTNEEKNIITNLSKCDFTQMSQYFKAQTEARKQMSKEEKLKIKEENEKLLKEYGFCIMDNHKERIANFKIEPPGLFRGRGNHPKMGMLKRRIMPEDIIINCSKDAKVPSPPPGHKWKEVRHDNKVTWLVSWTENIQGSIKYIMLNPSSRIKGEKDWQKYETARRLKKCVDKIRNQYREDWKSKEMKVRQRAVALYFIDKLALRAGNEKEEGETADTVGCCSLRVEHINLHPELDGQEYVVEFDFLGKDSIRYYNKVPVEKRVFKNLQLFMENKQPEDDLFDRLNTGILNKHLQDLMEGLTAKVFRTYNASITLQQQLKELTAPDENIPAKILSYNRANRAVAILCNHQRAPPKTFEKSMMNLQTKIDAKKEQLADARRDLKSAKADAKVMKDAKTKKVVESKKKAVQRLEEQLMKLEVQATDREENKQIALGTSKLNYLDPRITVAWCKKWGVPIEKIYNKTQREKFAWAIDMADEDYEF
Method in brief: (§1)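 Relaxation of supercoiled pBR322 (100 ng) by 0.4 units recombinant human topo I, with or without compound (20 mM DMSO stocks), for 30 min at 37 °C. Buffer: 10 mM Tris-HCl pH 7.9, 150 mM NaCl, 0.1% BSA, 1 mM spermidine, 5% glycerol. Stopped with sarcosyl. Run on 1% agarose in TAE at 15 V for 7 h, stained with ethidium bromide, bands quantified under UV.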

[3] = Cytotoxicity against human HCT15 cells after 2 days by CCK-8 assay; format: functional, cell-based; settings: HCT-15, 48 h
Method in brief: (§2)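 Cells seeded at 2~4 × 10^4 per well, grown overnight in medium with 10% FBS at 37 °C, 5% CO2. On day 2, after 4 h FBS starvation, medium replaced with medium containing graded compound concentrations. On day 4, CCK-8 added for 4 h, then absorbance read at 450 nm. IC50 from four-parameter logistic fit. Mean ± S.D. of three experiments, each run in triplicate.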

[4] = target: T1, DNA topoisomerase 1 (Homo sapiens); test: Inhibition of human recombinant topoisomerase-1 assessed as conversion of super-coiled plasmid DNA pBR322 to relaxed DNA at 100 uM after 30 mins by ethidium bromide staining-based agarose gel electrophoresis relative to camptothecin
[5] = target: T1, DNA topoisomerase 1 (Homo sapiens); test: Inhibition of human recombinant topoisomerase-1 assessed as conversion of super-coiled plasmid DNA pBR322 to relaxed DNA at 100 uM after 30 mins by ethidium bromide staining-based agarose gel electrophoresis (reference value: 45.2%); method in brief: as §1
[6] = tested on: MCF7; test: Cytotoxicity against human MCF7 cells after 2 days by CCK-8 assay; format: functional, cell-based; settings: MCF7, 48 h; method in brief: as §2
[7] = tested on: DU-145; test: Cytotoxicity against human DU145 cells after 2 days by CCK-8 assay; format: functional, cell-based; settings: DU-145, 48 h; method in brief: as §2
[8] = target: DNA topoisomerase 2-alpha (Homo sapiens) (UniProt P11388); test: Inhibition of human recombinant topoisomerase-2 alpha assessed as conversion of super-coiled plasmid DNA pBR322 to relaxed DNA at 20 uM after 30 mins by ethidium bromide staining-based agarose gel electrophoresis (reference value: 20.2%)
Method in brief: (§3)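 Supercoiled pBR322 (200 ng) incubated with 1 unit human topo IIα, with or without compound, for 30 min at 30 °C. Buffer: 10 mM Tris-HCl pH 7.9, 50 mM NaCl, 5 mM MgCl2, 1 mM EDTA, 1 mM ATP, 15 μg/mL BSA. Stopped with EDTA. Run on 1% agarose in TAE at 25 V for 4 h, stained with ethidium bromide, supercoiled DNA quantified under UV.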

[9] = tested on: HeLa; test: Cytotoxicity against human HeLa cells after 2 days by CCK-8 assay; format: functional, cell-based; settings: 48 h; method in brief: as §2
[10] = target: DNA topoisomerase 2-alpha (Homo sapiens) (UniProt P11388); test: Inhibition of human recombinant topoisomerase-2 alpha assessed as conversion of super-coiled plasmid DNA pBR322 to relaxed DNA at 100 uM after 30 mins by ethidium bromide staining-based agarose gel electrophoresis (reference value: 32.4%); method in brief: as §3
[11] = target: T1, DNA topoisomerase 1 (Homo sapiens); test: Inhibition of human recombinant topoisomerase-1 assessed as conversion of super-coiled plasmid DNA pBR322 to relaxed DNA at 20 uM after 30 mins by ethidium bromide staining-based agarose gel electrophoresis (reference value: 19.6%); method in brief: as §1
[12] = target: DNA topoisomerase 2-alpha (Homo sapiens) (UniProt P11388); test: Inhibition of human recombinant topoisomerase-2 alpha assessed as conversion of super-coiled plasmid DNA pBR322 to relaxed DNA at 20 uM after 30 mins by ethidium bromide staining-based agarose gel electrophoresis (reference value: 46.7%); method in brief: as §3
[13] = target: T1, DNA topoisomerase 1 (Homo sapiens); test: Inhibition of human recombinant topoisomerase-1 assessed as conversion of super-coiled plasmid DNA pBR322 to relaxed DNA at 100 uM after 30 mins by ethidium bromide staining-based agarose gel electrophoresis (reference value: 62.9%); method in brief: as §1
[14] = target: DNA topoisomerase 2-alpha (Homo sapiens) (UniProt P11388); test: Inhibition of human recombinant topoisomerase-2 alpha assessed as conversion of super-coiled plasmid DNA pBR322 to relaxed DNA at 100 uM after 30 mins by ethidium bromide staining-based agarose gel electrophoresis (reference value: 87.8%); method in brief: as §3

Sequence of DNA topoisomerase 2-alpha (Homo sapiens) (P11388 whole entry): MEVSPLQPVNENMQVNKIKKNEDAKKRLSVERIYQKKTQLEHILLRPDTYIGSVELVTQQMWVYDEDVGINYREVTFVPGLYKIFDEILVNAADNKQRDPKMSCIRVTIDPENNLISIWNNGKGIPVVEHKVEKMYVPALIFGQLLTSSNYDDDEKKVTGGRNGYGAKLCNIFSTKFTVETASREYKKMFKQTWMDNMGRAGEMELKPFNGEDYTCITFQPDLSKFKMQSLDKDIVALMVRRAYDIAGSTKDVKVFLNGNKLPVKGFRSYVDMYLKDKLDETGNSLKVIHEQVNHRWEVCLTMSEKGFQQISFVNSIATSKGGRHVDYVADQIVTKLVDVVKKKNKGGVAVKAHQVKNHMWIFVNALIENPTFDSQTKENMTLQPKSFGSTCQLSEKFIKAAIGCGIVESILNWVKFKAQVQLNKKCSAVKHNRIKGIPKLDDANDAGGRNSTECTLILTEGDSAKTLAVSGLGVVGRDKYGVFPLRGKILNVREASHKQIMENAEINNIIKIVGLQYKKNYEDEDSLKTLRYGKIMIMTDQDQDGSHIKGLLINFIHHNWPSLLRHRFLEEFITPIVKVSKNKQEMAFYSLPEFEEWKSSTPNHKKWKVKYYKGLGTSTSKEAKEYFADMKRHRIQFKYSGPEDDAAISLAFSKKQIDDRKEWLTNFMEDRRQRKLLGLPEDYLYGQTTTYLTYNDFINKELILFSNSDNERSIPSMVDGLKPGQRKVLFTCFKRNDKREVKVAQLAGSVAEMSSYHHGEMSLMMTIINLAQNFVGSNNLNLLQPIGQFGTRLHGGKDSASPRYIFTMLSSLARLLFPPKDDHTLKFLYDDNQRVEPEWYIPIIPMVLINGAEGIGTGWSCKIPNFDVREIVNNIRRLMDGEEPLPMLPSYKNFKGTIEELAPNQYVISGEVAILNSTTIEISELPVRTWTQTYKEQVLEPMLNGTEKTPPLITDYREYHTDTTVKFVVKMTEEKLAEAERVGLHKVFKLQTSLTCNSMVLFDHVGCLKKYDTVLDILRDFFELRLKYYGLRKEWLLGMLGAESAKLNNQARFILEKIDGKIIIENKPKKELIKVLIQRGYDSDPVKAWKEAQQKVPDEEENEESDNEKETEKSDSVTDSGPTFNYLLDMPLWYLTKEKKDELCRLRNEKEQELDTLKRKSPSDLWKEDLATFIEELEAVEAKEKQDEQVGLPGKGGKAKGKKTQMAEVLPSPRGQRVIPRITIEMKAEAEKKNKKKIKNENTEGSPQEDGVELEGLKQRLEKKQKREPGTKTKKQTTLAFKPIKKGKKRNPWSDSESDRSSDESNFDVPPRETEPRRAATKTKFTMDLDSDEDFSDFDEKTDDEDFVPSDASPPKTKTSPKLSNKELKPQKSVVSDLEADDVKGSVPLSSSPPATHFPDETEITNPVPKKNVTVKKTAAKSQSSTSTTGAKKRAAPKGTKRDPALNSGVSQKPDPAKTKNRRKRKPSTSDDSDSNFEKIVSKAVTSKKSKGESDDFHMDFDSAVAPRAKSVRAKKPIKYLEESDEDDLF

Row | Ratio [1] | inhibition [2] | Ratio [4] | inhibition [5] | inhibition [8] | inhibition [10] | inhibition [11] | inhibition [12] | inhibition [13] | inhibition [14] | Compound | IC50 [3] | IC50 [6] | IC50 [7] | IC50 [9]
1 | 1.38 | 6.4% | 0.85 | 38.2% | 15% | 44.6% |  |  |  |  | c1coc(-c2cc(-c3ccco3)c3c(n2)-c2ccccc2C3)c1 | > 50 µM | 5.4 µM | 20.6 µM | 8.14 µM
2 | 0.58 | 5.7% | 0.91 | 41.3% |  | 18.7% |  |  |  |  | c1ccc(-c2cc(-c3ccco3)nc3c2Cc2ccccc2-3)cc1 | 16.6 µM | > 50 µM | 7.74 µM | 5.22 µM
3 | 1.14 |  | 1.45 |  |  |  | 2.9% | 0% | 90.9% | 100% | c1ccc2c(c1)Cc1c(-c3ccsc3)cc(-c3ccsc3)nc1-2 | 16.4 µM | > 50 µM | > 50 µM | 
4 | 1.14 |  | 0.83 |  |  |  | 1.5% | 0% | 52.5% | 100% | c1coc(-c2cc(-c3ccoc3)c3c(n2)-c2ccccc2C3)c1 | 20.2 µM | > 50 µM | > 50 µM | 
5 | 1.14 |  | 0.65 |  |  |  | 0.5% | 100% | 40.7% | 100% | c1ccc(-c2cc(-c3ccco3)nc3c2Cc2ccccc2-3)nc1 | 8.5 µM | 3.08 µM | > 50 µM | 4.13 µM
6 | 1.25 | 3.9% | 1.69 | 76.3% | 14.6% | 40.5% |  |  |  |  | c1coc(-c2cc(-c3cccs3)nc3c2Cc2ccccc2-3)c1 | 37.7 µM | 4.11 µM | 6.71 µM | 3.2 µM
